In the library only some 1.4% were active in any assay of this set; here they are far more common.
DNA FID counter = counter-screen for HCV NS3 helicase inhibitors: DNA intercalator displacement | hit rate 0.17% among 290,000 | inhibition, % at 7.9 µM | DNA fluorescent intercalator displacement, fluorescence; in the data active = inhibition above about 37%;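 also: 0% = vehicle and 100% = reference compound; higher means more ethidium bromide displaced from hairpin DNA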
PLCg1 inh = blocks human PLC-gamma1 enzyme activity. P19174. purified PLC-gamma1, fluorogenic substrate, fluorescence. inhibition, % at 12.2 µM. hit rate 0.84% among 370,000. AID 720700
Target sequence (P19174 whole entry, looked up): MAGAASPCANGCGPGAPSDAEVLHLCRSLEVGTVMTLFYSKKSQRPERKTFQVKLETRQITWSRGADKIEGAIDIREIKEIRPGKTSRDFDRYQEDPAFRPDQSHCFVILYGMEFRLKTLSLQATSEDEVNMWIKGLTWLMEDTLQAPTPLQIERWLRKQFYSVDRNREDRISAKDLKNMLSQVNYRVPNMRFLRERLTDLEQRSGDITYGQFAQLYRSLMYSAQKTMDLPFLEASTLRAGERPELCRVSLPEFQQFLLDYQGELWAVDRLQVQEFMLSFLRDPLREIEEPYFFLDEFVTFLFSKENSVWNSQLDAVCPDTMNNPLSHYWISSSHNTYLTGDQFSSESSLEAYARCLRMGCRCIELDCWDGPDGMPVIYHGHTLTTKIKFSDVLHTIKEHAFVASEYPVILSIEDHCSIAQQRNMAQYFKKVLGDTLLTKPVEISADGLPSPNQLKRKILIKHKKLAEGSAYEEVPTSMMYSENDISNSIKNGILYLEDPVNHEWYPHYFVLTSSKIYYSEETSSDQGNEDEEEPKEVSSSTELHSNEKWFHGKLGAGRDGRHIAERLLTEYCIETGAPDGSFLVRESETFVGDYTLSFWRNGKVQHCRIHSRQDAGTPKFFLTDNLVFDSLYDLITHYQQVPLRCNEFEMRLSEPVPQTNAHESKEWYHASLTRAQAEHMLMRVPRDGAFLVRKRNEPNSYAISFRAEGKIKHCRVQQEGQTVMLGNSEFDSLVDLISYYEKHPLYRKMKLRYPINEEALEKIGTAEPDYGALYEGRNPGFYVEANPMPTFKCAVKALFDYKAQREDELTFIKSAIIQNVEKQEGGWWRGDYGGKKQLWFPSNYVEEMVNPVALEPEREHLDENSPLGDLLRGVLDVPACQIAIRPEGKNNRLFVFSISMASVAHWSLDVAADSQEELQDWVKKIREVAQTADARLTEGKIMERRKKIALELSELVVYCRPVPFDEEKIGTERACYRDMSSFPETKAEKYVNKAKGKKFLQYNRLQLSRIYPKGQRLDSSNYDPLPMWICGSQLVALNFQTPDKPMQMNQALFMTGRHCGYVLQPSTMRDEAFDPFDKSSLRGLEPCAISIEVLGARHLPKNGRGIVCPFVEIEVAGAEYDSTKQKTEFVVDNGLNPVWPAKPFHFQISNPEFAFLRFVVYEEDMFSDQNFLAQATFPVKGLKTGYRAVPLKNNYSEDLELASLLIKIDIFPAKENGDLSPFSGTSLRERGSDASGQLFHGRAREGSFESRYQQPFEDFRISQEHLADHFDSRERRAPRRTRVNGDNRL
Tn6 DDE FP = DD(E)-Tn6 binding inhibition, primary FP screen; hit rate 0.21% among 370,000; AID 720509; inhibition, % at 8.3 µM; P02675; Fibrin DD(E) TRITC-Tn6 fluorescence polarization displacement;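 active = inhibition above a per-campaign cutoff: mean of compounds within control limits plus 3 SD, cut at about 15% in these data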;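 also: 0% = median of all compound wells on the plate and 100% = blocking peptide control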
Tn7 DDE FP = DD(E)-Tn7 binding inhibition, primary FP screen; inhibition, % at 8.3 µM; AID 720508; hit rate 0.13% among 370,000; FP displacement of FITC-Tn7 peptide from fibrin DD(E); 0% = median of compound wells per plate; P02675;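 active = inhibition above the mean of compounds falling within the control limits plus 3 SD of them, cut at about 14% in these data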;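 also: 0% = plate median of compound wells and 100% = 10 µM Aha-Tn7 peptide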
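Assay system: Human clot-derived fibrin DD(E) complex | Buffer or medium: Tris/NaCl/CaCl2 buffer, pH 7.8 | Repeats: One replicate per compound | Benchmarks: Aha-Tn7 high control | Measure: % inhibition scaled between sample-field median and high-control FP | Schedule: 10 min plus 3 h, room temperature | Signal: Fluorescence polarization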
PLC-beta3 inh = blocks human PLC-beta3 enzyme activity; AID 720704; Q01970; inhibition, % at 12.2 µM; Purified PLC-beta3, fluorogenic substrate, fluorescence; hit rate 0.18% among 370,000; in the data active = inhibition above about 11%;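 also: 0% = median of compound wells on plate and 100% = full blocker control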
PLCg1 ctr = PLC-gamma1 inhibition, counter-screen for PLC-beta3 hits; shares compounds with PLCg1 inh; purified PLC-gamma1, fluorogenic substrate, fluorescence; inhibition, % at 12.3 µM; hit rate 3.1% among 3,300; AID 743258
PLCb3 confirm = human PLC-beta3 inhibition, confirmation | hit rate 1% among 3,300 | shares compounds with PLCg1 inh | inhibition, % at 12.3 µM | purified PLC-beta3, fluorogenic substrate fluorescence; in the data active = inhibition above about 11%
An asterisk follows results filed as active; i = inactive; · = no result shown; ! = not confirmed by another sample. Rule as the data show it, unless noted: active = inhibition above about 9.5%; inactive = the rest.

SMILES	DNA FID counter	PLCg1 inh	Tn6 DDE FP	Tn7 DDE FP	PLC-beta3 inh	PLCg1 ctr	PLCb3 confirm
O=C(NCc1ccccc1)Nc1nnc([C@@H]2C[C@H](O)[C@@H](CO)O2)s1	·	15*	-2	5	6	-6	1
Cc1nnc(N/N=C/c2cccc(OCc3ccc(Cl)c(Cl)c3)c2)n1N	0	13*	-6	-4	11*	-21	-13
Cc1ccc(C)c(S(=O)(=O)N2CCCOC2CNC(=O)C(=O)NCCN2CCOCC2)c1 (configuration not stated)	-10	-2	-1	-2	-8	·	·
O=C(O)c1ccc(NC2=C/C(=N/S(=O)(=O)c3ccccc3)c3ccccc3C2=O)cc1	-25	11*	-6	1	7	18*	8
O=c1c2ccccc2nc(-c2cccs2)n1-c1cccc2ccccc12	-2	-11	-1	-6	-13	·	·
CCc1nc2cc(NC(=O)C3(C)CCCN(C(C)C)C3)ccc2o1 (configuration not stated)	·	9	-3	-5	1	·	·
CCN(CC)CCCNC(=O)c1sc2ncn(CC(=O)Nc3ccc(C)c(Cl)c3)c(=O)c2c1C	24	-1	3	-3	-1	·	·
Cc1sc2nc(C3CC3)nc(NCCNS(=O)(=O)c3ccccc3)c2c1C	-7	9.6*	-5	-5	6	-2	0
COCC(=O)Nc1ccccc1C(=O)Nc1ccc(OC)cc1	-4	11*	2	-1	1	-7	-1
O=C(Cc1cccs1)N1CCC(c2nc3c(nnn3Cc3ccccc3Cl)c(=O)[nH]2)CC1	-37	18*	4	5	17*	11*	16*
COc1ccc(C(=O)N[C@H](C(=O)NCC2CCCCC2)C(C)C)cc1	-23	12*	1	-1	2	-12	-10
CCC(C)NC(=O)CN1C(=O)c2cccc3cccc1c23 (configuration not stated)	-6	-240	5	-7	-298	·	·
COc1ccc(OCCOc2ccc(S(=O)(=O)N3CCCC3)cc2[N+](=O)[O-])cc1	·	-6	-4	1	-5	·	·
COc1ccccc1-c1cc(C(=O)Nc2ccc(F)cc2F)no1	-8	12*	-2	0	5	-118	-105
O=c1c(-c2ccnn2-c2ccc(F)cc2)cnc2n1CCS2	-2	-1	5	-9	0	·	·
COc1ccc(NC(=O)Cn2nnc(C(=O)NCc3ccccc3)c2N)cc1Cl	-2	-3	5	-1	7	·	·
CC(C)(C)C1CCC(C(=O)Nc2ccccc2)CC1 (configuration not stated)	-4	11*	-4	1	5	6	13*
Cc1ccc(S(=O)(=O)NC2=C(N3CCN(c4ccccc4F)CC3)C(=O)c3ccccc3C2=O)cc1	3	15*!	0	1	1	9.8*	8
COc1cccc(/C=N/Nc2ncnc3scc(-c4ccccc4)c23)c1OC	-10	1	5	-2	1	·	·
COc1cc2c3cc1Oc1cc(ccc1O)C[C@@H]1c4c(cc(OC)c(O)c4Oc4ccc(cc4)C[C@@H]3N(C)CC2)CC[N+]1(C)C	·	13*	-2	-3	10	-3	-1
O=C(CS(=O)c1cccc(C(F)(F)F)c1)Nc1ccc(Cl)cc1Cl (configuration not stated)	-14	17*	-3	-4	3	13*	4
CC(C)(C)C1CCC(=NNC(=S)Nc2cccnc2)CC1 (configuration not stated)	-6	3	2	-4	-1	·	·
CCOC(=O)C(NC(=O)c1ccccc1F)(Nc1cc(C)on1)C(F)(F)F (configuration not stated)	4	5	3	2	12*	-2	-2
CCOc1ccc(-c2cc(C(=O)NCCCN3CCOCC3)c3ccccc3n2)cc1	19	i	1	-1	i	·	·
COc1ccc(CCN(C(=O)C(F)(F)F)C(C(=O)NC2CCCCC2)c2ccc(C)s2)cc1 (configuration not stated)	0	11*	-2	0	8	1	-4
SMILES	DNA FID counter	PLCg1 inh	Tn6 DDE FP	Tn7 DDE FP	PLC-beta3 inh	PLCg1 ctr	PLCb3 confirm
Cc1ccc(CNC(=O)C(=O)NCCC2CCCCN2S(=O)(=O)c2cccs2)cc1 (configuration not stated)	·	4	-9	0	-5	·	·
CC(C)CCNC(=O)C(c1ccncc1)N(C(=O)Cn1nnc(-c2ccc(F)cc2)n1)c1ccccc1F (configuration not stated)	-9	10*	1	-8	3	-3	0
COc1cccc(C2c3c(-c4ccccc4)n[nH]c3C(=O)N2c2ccc(C(=O)O)cc2)c1 (configuration not stated)	-44	2	11	-6	0	·	·
Cc1ccc(-n2nc(C)c3c2OC(N)=C(C#N)C3c2ccc(F)cc2)cc1 (configuration not stated)	-9	3	-2	3	2	·	·
O=C(COC(=O)c1ccc(S(=O)(=O)NCc2ccco2)cc1)Nc1ccccc1OC(F)F	-15	5	-1	-2	12*	-6	-1
CCc1ccc(OCC(=O)Nc2ccc3c(c2)OCCO3)cc1	-24	9.5*	-7	0	-1	-6	-4
O=Cc1cnc2ccccc2c1-c1ccccc1	5	-1	2	6	-11	·	·
CCC(C)C(=O)Nc1nc2ccc(OC)cc2s1 (configuration not stated)	-5	-1	-4	-1	-5	·	·
CC(C)(C)c1ccc(/C=N/OCC(=O)NCc2ccc(F)cc2)cc1	-20	13*	-1	-4	2	-10	-6
O=C(CN1C(=O)NC2(CCCC2)C1=O)NCc1cccc(Cl)c1	·	2	2	-2	2	·	·
OCC[C@H]1C[C@H](O)[C@@H](O)[C@]2(CCCc3ccccc3O2)O1	·	0	1	-3	11*	5	4
CN(C)c1ccc(/C=N/NC(=O)c2nonc2N)cc1[N+](=O)[O-]	12	9.8*	0	1	2	-3	5
COc1ccc(NC(=O)Nc2ccc3c(c2)C(=O)N([C@H](C)CO)C[C@H](C)[C@@H](CN(C)S(=O)(=O)c2ccc(OC)cc2)O3)cc1	·	-2	3	10	1	·	·
COc1cc(C(=O)NCC(=O)N/N=C/c2cccc(OC(=O)c3ccco3)c2)cc(OC)c1OC	-41	5	3	0	0	·	·
COc1ccc(/C=N/NC(=O)c2ccc3c(c2)OCCO3)cc1[N+](=O)[O-]	-1	11*	-5	-2	-3	-10	-3
COc1ccc(C2C(C(=O)N3CCOCC3)=C(C)NC3=C2C(=O)CC(C)(C)C3)cc1O (configuration not stated)	-10	-23	0	-9	-33	·	·
c1ccc(C(c2nnnn2C2CCCC2)N2CCN(c3nc4ccccc4s3)CC2)cc1 (configuration not stated)	-4	0	8	13	9	·	·
COC(=O)C1CCN(C2CN(C3CCCCC3)S(=O)(=O)C2)CC1 (configuration not stated)	·	0	-4	-4	1	·	·
Fc1ccc(C2=NOC(c3nnc(-c4ccccc4)o3)C2)cc1 (configuration not stated)	·	6	-1	-3	12*	-7	-2
COc1ccc(S(=O)(=O)NC2CCCC2)cc1Br	-6	0	-7	-7	-1	·	·
